Consider 28 molecules from ChEMBL document CHEMBL1154636, “Exploring the importance of piperazine N-atoms for sigma(2) receptor affinity and activity in a series of analogs of 1-cyclohexyl-4-[3-(5-methoxy-1,2,3,4-tetrahydronaphthalen-1-yl)propyl]piperazine (PB28)” (J Med Chem, 2009).

SMILES strings stand for the structures.

Assay [1] in a line: Selectivity ratio of Ki for sigma 2 receptor in Wistar Hannover rat liver membrane to Ki for sigma 1 receptor in Dunkin guinea pig brain. Format: cell membranes. In a few lines: (§1)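 Ratios were calculated from Ki values. Sigma-1 Ki was measured with (+)-[3H]-pentazocine on guinea-pig brain membranes without cerebellum. […] Each IC50 came from six to nine concentrations, in two or three experiments with duplicates.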

Assay [2] in a line: Displacement of [3H]DTG form sigma 2 receptor in Wistar Hannover rat liver membrane by radioreceptor binding assay. Format: cell membranes. In a few lines:
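Specific binding was defined with DTG (85-96%). IC50 came from six to nine drug concentrations, in two or three experiments with duplicate samples.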
Background: Loss of bound radioactivity is the signal in a displacement assay; it reports binding, not function.

Assay [3] has as its target Sigma non-opioid intracellular receptor 1 (Cavia porcellus, UniProt Q60492). As to the kind of experiment: Displacement of [3H](+)-pentazocine ((+)-[2S-(2R,6R,11R)]-1,2,3,4,5,6-hexahydro-6,11-dimethyl- 3-(3-methyl-2-butenyl)-2,6-methano-3-benzazocine- 8-ol) from sigma 1 receptor in Dunkin guinea pig brain membrane by radioreceptor binding assay. It is filed as cell membranes. In a few lines: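 IC50 came from six to nine concentrations, in two or three experiments with duplicate samples. Compounds were tested as hydrochloride salts, or as methylammonium iodides where applicable.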

A short description of assay [4]: Selectivity ratio of Ki for sigma 1 receptor in Dunkin guinea pig brain membrane to Ki for sigma 2 receptor in Wistar Hannover rat liver membrane. It is filed as cell membranes. In a few lines:
as §1

Assay [5] deals with SK-N-SH. As to the kind of experiment: Antiproliferative activity against human SK-N-SH cells after 48 hrs by MTT assay. Format: functional, cell-based. In a few lines: (§2)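 Human SK-N-SH neuroblastoma cells were grown in RPMI 1640 with 10% FBS, 2 mM glutamine, penicillin/streptomycin, 1 mM pyruvate and 1% non-essential amino acids at 37 °C under 5% CO2. Cells were plated at 10 000/well and dosed next day at 1–100 μM, with solvent (ethanol, DMSO) controls. After 48 h, 0.5 mg/mL MTT was added for 3 h at 37 °C. Formazan was dissolved in DMSO and read at 570 and 630 nm.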

Assay [6] has as its target T1, 3-beta-hydroxysteroid-Delta(8),Delta(7)-isomerase (Cavia porcellus, UniProt Q60490).
T1 sequence (Q60490 whole entry): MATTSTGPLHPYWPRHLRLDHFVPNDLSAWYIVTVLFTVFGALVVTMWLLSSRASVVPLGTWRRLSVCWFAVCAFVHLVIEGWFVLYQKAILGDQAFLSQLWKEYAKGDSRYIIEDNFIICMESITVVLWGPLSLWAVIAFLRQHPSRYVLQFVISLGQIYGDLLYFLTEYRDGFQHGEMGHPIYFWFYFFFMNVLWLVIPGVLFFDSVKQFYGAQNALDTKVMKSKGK
In words: Displacement of [3H](+/-)-emopamil from EBP in Dunkin guinea pig liver membrane by radioreceptor binding assay. Format: cell membranes.

Assay [7] deals with SK-N-SH. In words: Inhibition of human SK-N-SH cell proliferation at 100 uM after 48 hrs by MTT assay. Format: functional. In a few lines:
as §2
Background: Tetrazolium dyes change colour on reduction, which living cells bring about.

A short description of assay [8]: Binding affinity to sigma 2 receptor in human SK-N-SH cells. Format: cell-based.
A short description of assay [9]: Displacement of [3H]DTG form sigma 2 receptor in rat liver membrane. It is filed as cell membranes. In a few lines: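 IC50 taken from six to nine drug concentrations, two or three experiments with duplicate samples, and converted to Ki. Tested as hydrochloride salts, or as methylammonium iodide salts for the quaternized analogs.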
Assay [10] can be described thus: Displacement of [3H]DTG form sigma receptor in guinea pig brain. The arrangement: species or system Cavia porcellus.
The target in assay [11] is Sigma non-opioid intracellular receptor 1 (Rattus norvegicus, UniProt Q9R0C9). As to the kind of experiment: Displacement of [3H](+/-)-pentazocine from sigma 1 receptor in rat whole brain.
Chain of Sigma non-opioid intracellular receptor 1 (Rattus norvegicus, UniProt Q9R0C9) (Q9R0C9 whole entry): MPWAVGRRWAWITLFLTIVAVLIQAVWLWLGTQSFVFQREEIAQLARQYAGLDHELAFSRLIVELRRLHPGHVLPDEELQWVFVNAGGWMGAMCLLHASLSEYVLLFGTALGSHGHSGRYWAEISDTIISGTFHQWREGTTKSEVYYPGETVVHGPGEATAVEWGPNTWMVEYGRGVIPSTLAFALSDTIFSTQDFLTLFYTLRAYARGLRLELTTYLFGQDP

Chain of Sigma non-opioid intracellular receptor 1 (Cavia porcellus, UniProt Q60492) (Q60492 whole entry): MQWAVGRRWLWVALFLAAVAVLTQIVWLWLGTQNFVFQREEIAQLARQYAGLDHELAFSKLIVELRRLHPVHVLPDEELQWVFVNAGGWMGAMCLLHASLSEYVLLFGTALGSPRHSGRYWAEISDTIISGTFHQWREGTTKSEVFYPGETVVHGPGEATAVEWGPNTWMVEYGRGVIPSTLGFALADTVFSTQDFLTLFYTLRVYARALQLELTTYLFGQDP

For orientation: Ki means the equilibrium dissociation constant of an inhibitor or competing ligand from its target. Turning to `COc1cccc2c1CCCC2OCCN1CCC(C2CCCCC2)CC1` (stereo unspecified), in assay [1], the Ratio Ki is 1.8. Moreover, the Ki turned out to be 161 nM in assay [2] and 91 nM in assay [3].

The EC50 is the concentration that produces a half-maximal response. Low readings indicate an effect from little substance, high ones a need for much substance. Regarding `COc1cccc2c1CCCC2CCCN1CCC(C2CCCCC2)CC1` (stereo unspecified), the Ratio Ki in assay [4] amounted to 7.6. In addition, in the assay on SK-N-SH [5], the EC50 worked out at 3.64 µM. In addition, the inhibition constant Ki in assay [6] is 7.4 nM; in [2], 18.8 nM; in assay [3], 143 nM.

By inhibition is commonly meant the share of the control response that was lost under treatment. Regarding `C1CCC(N2CCN(C3CCCCC3)CC2)CC1`, the inhibition constant (Ki) in [6] was 17 nM; in assay [2], 11.5 nM; in [3], 2.05 nM. Besides, in [1], the Ratio Ki came out at 5.6. Moreover, 100 µM produced 4% inhibition in the assay with SK-N-SH [7].

Turning to `c1ccc(CCN2CCN(c3ccccn3)CC2)cc1`, the inhibition at 100 µM in the assay on SK-N-SH [7] was 38%.

For `COc1cccc2c1CCCC2CCCN1CCOCC1` (stereo unspecified), the Ratio Ki in [1] came to 49. The results for the inhibition constant (Ki) in [2] and in assay [3] were 442 nM and 9.1 nM, respectively.

As for `O=C(C1CCCCC1)N1CCN(C2CCCCC2)CC1`, the Ki in assay [6] was 230 nM; in assay [2] it was 201 nM; in [3], 3.59 nM. For the same molecule, the Ratio Ki in [1] is 56.

On to `COc1cccc2c1CCCC2NCCN1CCC(C2CCCCC2)CC1` (stereo unspecified), for which, in assay [1], the Ratio Ki was found to be 111. Moreover, the Ki was 74.7 nM in [2] and 0.67 nM in assay [3].

Take `CC(=O)N1CCN(C)CC1`: the figures for the inhibition constant Ki in assay [6], in assay [2] and in assay [3] were greater than 1000 nM, greater than 10000 nM and greater than 5000 nM, respectively.

In the assay on SK-N-SH [5], `C1CCC(CCCN2CCN(C3CCCCC3)CC2)CC1` returned a half-maximal effective concentration (EC50) of 52.1 µM. Also, the results for the inhibition constant (Ki) in assay [6] and in assay [3] were 4.7 nM and 0.25 nM, respectively. In assay [1], the Ratio Ki came out at 19.

`COc1cccc2c1CCCC2CCCC1CCN(C2CCCCC2)CC1` (stereo unspecified) came in with an EC50 in the assay on SK-N-SH [5] of 1.4 µM. Further, the Ki in assay [6] stood at 1.46 nM; in [2] it was 26.6 nM; in assay [3] it was 1.1 nM. The Ratio Ki in assay [1] was 24.

`CC(C)=CCN1CC[C@]2(C)c3cc(O)ccc3C[C@H]1[C@H]2C` [(+)-PENTAZOCINE] showed a Ki in assay [8] of 1860 nM.

`COc1cccc2c1CCCC2CCCN1CCN(C(=O)C2CCCCC2)CC1` (stereo unspecified): the Ratio Ki in assay [4] was greater than 16. Also, the Ki in assay [6] was 550 nM; in [2], 304 nM; in [3], greater than 5000 nM.

For the molecule `COc1cccc2c1CCCC2CCC[N+]1(C)CC[N+](C)(C2CCCCC2)CC1` (stereo unspecified), the Ratio Ki in assay [4] was greater than 3. For the same molecule, the inhibitory constant (Ki) in assay [6] is 150 nM; in assay [2] it was 1710 nM; in assay [3] it was greater than 5000 nM. The molecule further displayed an inhibition at 100 µM in the assay with SK-N-SH [7] of 30%.

`COc1cccc2c1CCCC2CCCNCC(=O)NC1CCCCC1` (stereo unspecified): the Ratio Ki in assay [4] worked out at 5. Further, the Ki in [6] turned out to be 1230 nM; in assay [2], 798 nM; in assay [3], 3910 nM.

In the case of `COc1cccc2c1CCCC2CCCN1CCN(C2CCCCC2)CC1` (stereo unspecified), the EC50 in the assay on SK-N-SH [5] stood at 9.97 µM. The same molecule showed an inhibitory constant (Ki) in assay [9] of 0.68 nM.

In the case of `COc1cccc2c1CCCC2CCCN1CCNCC1` (stereo unspecified), the inhibition constant Ki was greater than 877 nM in [10], 35.4 nM in assay [6], 590 nM in assay [2] and 218 nM in assay [3]. In addition, the Ratio Ki in assay [1] worked out at 2.7.

For `CC(C(O)c1ccc(O)cc1)N1CCC(Cc2ccccc2)CC1` (racemic) [IFENPRODIL], the inhibitory constant (Ki) in assay [6] was 10.2 nM.

Turning to `COc1cccc2c1CCCC2CCC(=O)N1CCN(C2CCCCC2)CC1` (stereo unspecified), the inhibition constant Ki amounted to 7.4 nM in assay [6], 179 nM in assay [2] and 0.11 nM in [3]. For the same molecule, the Ratio Ki in assay [1] came out at 1630.

`COc1cccc2c1CCCC2CCC[N+]1(C)CCN(C2CCCCC2)CC1` (stereo unspecified): the Ratio Ki in assay [4] is 9.4. In addition, the Ki came to 32 nM in assay [6], 6.78 nM in assay [2] and 63.7 nM in [3]. In the assay on SK-N-SH [7], this molecule registered an inhibition at 100 µM of 26%.

In the case of `Cc1ccccc1NC(=N)Nc1ccccc1C` [DITOLYLGUANIDINE], affinity in assay [2] was put at a Ki of 32 nM.

In turn, `COc1cccc2c1CCCC2CCCN1CCC(O)(C2CCCCC2)CC1` (stereo unspecified) returned an EC50 in the assay on SK-N-SH [5] of 15.9 µM. For the same molecule, the results for the Ki in assay [6], in assay [2] and in assay [3] were 10.4 nM, 9.27 nM and 5.56 nM, respectively. Also, in assay [1], the Ratio Ki came to 1.6.

Consider `C1CCC(N2CCNCC2)CC1`, for which the results for the inhibition constant (Ki) in assay [6], in assay [2] and in [3] were greater than 1000 nM, greater than 5000 nM and greater than 5000 nM, respectively.

Regarding `COc1cccc2c1CCCC2CCCCCN1CCC(C2CCCCC2)CC1` (stereo unspecified), the Ratio Ki in assay [4] was 3.3. Also, the Ki was found to be 49 nM in assay [6], 72.3 nM in assay [2] and 236 nM in assay [3].

With `CC(=O)N1CCN(C2CCCCC2)CC1`, the Ki in assay [6] was greater than 1000 nM; in assay [2], greater than 5000 nM; in assay [3] it was greater than 5000 nM.

For `COc1cccc2c1CCCC2CCCN1CC[N+](C)(C2CCCCC2)CC1` (stereo unspecified), the Ratio Ki in assay [4] came to 26. In addition, the figures for the inhibition constant Ki in assay [6], in [2] and in [3] were 23 nM, 13 nM and 338 nM, respectively. In the assay on SK-N-SH [7], this molecule registered an inhibition at 100 µM of 22%.

For `COc1cccc2c1CCCC2CCCN1CCN(CCCC2CCCc3c(OC)cccc32)CC1` (stereo unspecified), in [4], the Ratio Ki is greater than 42. Moreover, the Ki in assay [6] is 470 nM; in [2], 120 nM; in assay [3], greater than 5000 nM.

With `COc1cccc2c1CCCC2CCCN1CCCCC1` (stereo unspecified), the Ki in [11] turned out to be 18.2 nM; in assay [6], 11.1 nM; in [2], 41.2 nM; in [3], 3.38 nM. For the same molecule, the Ratio Ki in assay [1] was found to be 12.

As for `CCN1CCN(C2CCCCC2)CC1`, the Ki in assay [6] worked out at 64.4 nM; in assay [2], 349 nM; in [3] it was 62.4 nM. Further, in assay [1], the Ratio Ki turned out to be 5.6.
